# Results as given in the M2OR odorant receptor database.
# Assays:
# Details in all cases: stereoisomer not certain
# Or1m1 (Mus musculus) = target: T1, Or1m1 (Mus musculus) (UniProt Q8VFM9)
# T1 sequence (whole entry): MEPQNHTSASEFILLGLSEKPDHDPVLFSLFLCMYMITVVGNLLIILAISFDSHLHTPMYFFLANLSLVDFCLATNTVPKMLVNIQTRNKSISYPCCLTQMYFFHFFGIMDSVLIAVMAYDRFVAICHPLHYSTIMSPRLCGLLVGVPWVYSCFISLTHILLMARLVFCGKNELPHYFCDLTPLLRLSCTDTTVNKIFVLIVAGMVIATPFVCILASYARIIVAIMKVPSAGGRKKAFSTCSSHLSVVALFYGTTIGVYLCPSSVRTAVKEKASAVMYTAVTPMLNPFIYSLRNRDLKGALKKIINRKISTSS
# Outline: (§1)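 Transient luciferase assays in mammalian cell lines were common, though methods varied by source. The values come from published papers and their supplementary material, with extra details from the original authors when needed. Responsive refers to a measured signal the original authors judged statistically different from baseline, and non-responsive (inactive) to the remainder.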
# Or2c1 (Mus musculus) = target: T2, Or2c1 (Mus musculus) (UniProt P23275)
# T2 sequence (whole entry): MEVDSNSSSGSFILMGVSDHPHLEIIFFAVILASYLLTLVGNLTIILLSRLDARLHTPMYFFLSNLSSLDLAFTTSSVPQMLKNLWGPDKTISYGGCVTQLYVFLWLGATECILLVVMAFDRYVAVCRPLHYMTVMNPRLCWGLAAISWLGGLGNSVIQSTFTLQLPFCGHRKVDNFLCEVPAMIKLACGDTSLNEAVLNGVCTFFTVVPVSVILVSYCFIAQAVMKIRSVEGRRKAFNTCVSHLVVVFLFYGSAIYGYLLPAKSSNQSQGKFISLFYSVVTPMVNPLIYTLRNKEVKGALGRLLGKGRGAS
# Outline: as §1
# Or5ar1 (Mus musculus) = target: T3, Or5ar1 (Mus musculus) (UniProt Q8VGS3)
# T3 sequence (whole entry): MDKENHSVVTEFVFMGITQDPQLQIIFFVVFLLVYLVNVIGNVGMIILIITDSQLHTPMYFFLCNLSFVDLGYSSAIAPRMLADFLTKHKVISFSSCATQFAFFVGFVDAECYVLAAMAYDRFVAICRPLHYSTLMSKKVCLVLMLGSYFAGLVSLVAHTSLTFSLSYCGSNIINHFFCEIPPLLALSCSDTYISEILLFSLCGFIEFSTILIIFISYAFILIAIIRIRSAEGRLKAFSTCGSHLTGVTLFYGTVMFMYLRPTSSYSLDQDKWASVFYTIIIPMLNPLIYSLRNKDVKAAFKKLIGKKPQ
# Outline: as §1
# 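Also: active if original authors judged signal statistically different from baseline.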
Compound,odorant receptor agonist call (Or1m1 (Mus musculus)),odorant receptor agonist call (Or2c1 (Mus musculus)),odorant receptor agonist call (Or5ar1 (Mus musculus))
CCCCCCCCO,inactive,inactive,inactive
COc1cc(C(=O)O)ccc1O,inactive,inactive,inactive
CCCCCC1=C(C)CCC1=O,inactive,inactive,inactive
CC1(C)CC(=O)CC(=O)C1,inactive,–,inactive
CCc1ccccc1O,inactive,–,inactive
CC(C)=C1CCC(C)CC1=O (stereo not drawn),inactive,–,inactive
C=CC(=O)CCCCC,inactive,–,inactive
O=C(O)CCCCCBr,inactive,–,inactive
O=C(O)C1CCC1,inactive,–,inactive
CCCCCCC=CC=O,inactive,–,inactive
O=C(O)CCCCCCCCC(=O)O,inactive,–,inactive
CCCCCC(C=O)=Cc1ccccc1,inactive,–,inactive
COc1ccccc1,inactive,–,inactive
CCCCCCCCCC=CC=O,inactive,–,inactive
Cc1ccc2c(c1)OCC(=O)CO2,inactive,–,inactive
C=CC(=C)CCC=C(C)C,inactive,–,inactive
OCC=Cc1ccccc1,inactive,–,inactive
CCCCCCCCOC=O,inactive,–,inactive
CC(=O)C=CC1=C(C)CCCC1(C)C,inactive,–,inactive
CCC=CCCC=CC=O,inactive,–,inactive
C=CC(=C)CCC=C(C)CCC=C(C)C,inactive,–,inactive
C=C(CC)CCCC(C)(C)O,inactive,–,inactive
CCSCC,inactive,–,inactive
CSSSC,inactive,–,inactive
CCSSCC,inactive,–,inactive

Compound,odorant receptor agonist call (Or1m1 (Mus musculus)),odorant receptor agonist call (Or2c1 (Mus musculus)),odorant receptor agonist call (Or5ar1 (Mus musculus))
CC(C)CCN,inactive,–,inactive
CCc1occc(=O)c1O,inactive,–,inactive
CCCC=O,inactive,–,inactive
CC(C)=CCCC(C)=CCOC(=O)C(C)C,inactive,–,inactive
CCCCCC=CCCC=O,inactive,–,inactive
CCCCCOC(=O)CC,inactive,–,inactive
Cc1ccc(C(C)C)cc1,inactive,–,inactive
CCOC(=O)C(C)CC (stereo not drawn),inactive,–,inactive
CC(=O)OCc1ccc2c(c1)OCO2,inactive,–,inactive
CCC(C)O (stereo not drawn),inactive,–,inactive
OCCCCCCCCCO,inactive,–,inactive
OCCc1ccccc1,inactive,–,inactive
CCCCCC(=Cc1ccccc1)C(OC)OC,inactive,–,active
Cc1c(C)c(C)c(C=O)c(C)c1C,inactive,–,inactive
C1CCOCC1,inactive,–,inactive
C=C1C2CCC(C2)C1(C)C (stereo not drawn),inactive,–,inactive
C=C(C)C1CCC2(C)OC2C1 (stereo not drawn),inactive,–,inactive
CC(=O)OC1(C)CCC23CC1C(C)(C)C2CCC3C (stereo not drawn),active,–,inactive
Cc1ccccc1OC(=O)C(C)C,inactive,–,inactive
Cc1ccc(OC(=O)C(C)C)cc1,inactive,–,inactive
CC=Cc1ccc(OC)cc1,inactive,–,inactive
CC1CCC(C(C)C)C(=O)C1 (stereo not drawn),inactive,–,inactive
CCC=CCCCCC=O,inactive,–,inactive
CCCCCCC(=O)OCCCC,inactive,–,inactive
CCCCCCCCC=CC=O,inactive,–,inactive
